Assay results taken from ChEMBL document CHEMBL4706601, “The endocannabinoid system dual-target ligand N-cycloheptyl-1,2-dihydro-5-bromo-1-(4-fluorobenzyl)-6-methyl-2-oxo-pyridine-3-carboxamide improves disease severity in a mouse model of multiple sclerosis” (Eur J Med Chem, 2020).
Activity calls are given as the source filed them.

Columns and labels:
[1] = test system: Mus musculus; assay: In vivo agonist activity at CB1R in BALB/c mouse assessed as reduction in body temperature at 5 mg/kg, ip measured after 1 hr by tetrad test; format: functional, organism-based
Method in brief: (§1)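 BALB/c mice given 5 mg/kg i.p. in DMSO (20 µL), tested 1 h later. Rectal temperature change from basal; catalepsy by bar test (4 cm bar, 120 s cut-off); locomotion by rotarod latency to fall at 4 rpm (120 s cut-off, 3 trials); analgesia by hot plate at 54-56 °C, first paw lick or shake. n = 5-20 per group.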

[2] = target: Cannabinoid receptor 1 (Homo sapiens, UniProt P21554); assay: Displacement of [3H]CP55940 from recombinant human CB1R expressed in CHO cell membranes incubated for 90 mins; parameters: species or system Membrane
Sequence of Cannabinoid receptor 1 (P21554 whole entry): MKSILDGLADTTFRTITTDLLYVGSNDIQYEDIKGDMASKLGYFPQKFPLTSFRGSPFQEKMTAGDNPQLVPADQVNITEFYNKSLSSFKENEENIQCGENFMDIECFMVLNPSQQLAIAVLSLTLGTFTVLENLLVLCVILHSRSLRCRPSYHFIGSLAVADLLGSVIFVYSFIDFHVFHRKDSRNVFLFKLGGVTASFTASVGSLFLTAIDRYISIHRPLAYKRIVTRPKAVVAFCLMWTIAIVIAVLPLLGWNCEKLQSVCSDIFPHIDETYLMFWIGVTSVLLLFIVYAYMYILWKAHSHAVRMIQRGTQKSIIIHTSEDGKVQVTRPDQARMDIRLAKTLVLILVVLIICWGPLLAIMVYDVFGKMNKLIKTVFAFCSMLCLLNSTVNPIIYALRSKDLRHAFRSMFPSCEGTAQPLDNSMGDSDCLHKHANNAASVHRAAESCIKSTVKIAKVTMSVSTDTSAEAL

[3] = target: Cannabinoid receptor 2 (Homo sapiens, UniProt P34972); assay: Displacement of [3H]CP55940 from recombinant human CB2R expressed in CHO cell membranes incubated for 90 mins; parameters: species or system Membrane
Sequence of Cannabinoid receptor 2 (P34972 whole entry): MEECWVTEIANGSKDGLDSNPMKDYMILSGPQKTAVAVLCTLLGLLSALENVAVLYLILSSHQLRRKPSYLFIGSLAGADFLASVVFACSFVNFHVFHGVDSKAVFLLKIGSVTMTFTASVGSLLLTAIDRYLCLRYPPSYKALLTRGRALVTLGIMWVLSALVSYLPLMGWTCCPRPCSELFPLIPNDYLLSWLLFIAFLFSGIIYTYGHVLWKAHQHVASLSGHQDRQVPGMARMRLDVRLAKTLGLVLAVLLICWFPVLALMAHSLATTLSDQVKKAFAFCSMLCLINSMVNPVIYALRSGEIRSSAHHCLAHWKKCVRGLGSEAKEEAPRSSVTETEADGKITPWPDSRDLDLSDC

[4] = target: T1, Fatty-acid amide hydrolase 1 (Homo sapiens, UniProt O00519); assay: Inhibition of FAAH in human U937 cells using [ethanolamine-1-3H]AEA as substrate preincubated for 15 mins followed by substrate addition and measured after 15 mins by liquid scintillation spectroscopy; format: cell-based, U-937
T1 sequence (O00519 whole entry): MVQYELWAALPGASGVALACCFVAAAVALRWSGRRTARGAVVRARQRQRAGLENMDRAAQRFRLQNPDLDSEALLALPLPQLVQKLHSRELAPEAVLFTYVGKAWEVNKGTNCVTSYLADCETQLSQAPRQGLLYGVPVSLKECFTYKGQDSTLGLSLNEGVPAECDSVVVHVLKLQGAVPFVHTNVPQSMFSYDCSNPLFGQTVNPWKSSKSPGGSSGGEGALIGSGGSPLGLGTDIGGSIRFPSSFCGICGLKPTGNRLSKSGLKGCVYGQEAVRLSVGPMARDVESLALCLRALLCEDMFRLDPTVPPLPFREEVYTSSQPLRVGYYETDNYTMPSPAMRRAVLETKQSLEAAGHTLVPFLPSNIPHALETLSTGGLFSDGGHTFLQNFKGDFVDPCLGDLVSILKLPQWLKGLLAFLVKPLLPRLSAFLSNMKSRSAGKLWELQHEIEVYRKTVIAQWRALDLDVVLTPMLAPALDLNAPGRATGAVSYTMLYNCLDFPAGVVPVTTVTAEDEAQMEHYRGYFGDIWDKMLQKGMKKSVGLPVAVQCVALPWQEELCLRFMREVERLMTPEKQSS
Method in brief: (§2)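 Intact U937 cells, 10^6 per condition, pre-incubated with compound 15 min at 37 °C with shaking (screen at 10 μM; full curves for hits). Substrate: 1 μM AEA with 1 nM [3H]AEA (FAAH) or 10 μM 2-OG with 5 nM [3H]2-OG (MAGL), 15 min at 37 °C. Stopped with CHCl3:MeOH 1:1, aqueous tritium counted; mean ± SD, ≥3 experiments in triplicate.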

[5] = target: T2, Monoglyceride lipase (Homo sapiens, UniProt Q99685); assay: Inhibition of MAGL in human U937 cells using [glycerol-1,2,3-3H]2-OG as substrate preincubated for 15 mins followed by substrate addition and measured after 15 mins by liquid scintillation spectroscopy; format: cell-based, U-937; method in brief: as §2
T2 sequence (Q99685 whole entry): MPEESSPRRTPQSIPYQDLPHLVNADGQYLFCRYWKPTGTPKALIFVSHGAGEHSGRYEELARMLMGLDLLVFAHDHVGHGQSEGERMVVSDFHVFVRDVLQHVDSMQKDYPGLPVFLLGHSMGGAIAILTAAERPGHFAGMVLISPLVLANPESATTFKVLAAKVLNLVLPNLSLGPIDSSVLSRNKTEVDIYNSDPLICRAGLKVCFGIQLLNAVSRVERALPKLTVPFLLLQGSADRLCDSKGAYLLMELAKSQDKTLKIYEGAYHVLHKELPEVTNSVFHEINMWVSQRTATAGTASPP

[6] = target: T3, Monoacylglycerol lipase ABHD6 (Homo sapiens, UniProt Q9BV23); assay: Inhibition of human ABHD6 expressed in HEK293 cells using 2-OG as substrate preincubated for 30 mins followed by substrate addition and measured after 5 mins by liquid scintillation spectroscopy; format: cell-based
T3 sequence (Q9BV23 whole entry): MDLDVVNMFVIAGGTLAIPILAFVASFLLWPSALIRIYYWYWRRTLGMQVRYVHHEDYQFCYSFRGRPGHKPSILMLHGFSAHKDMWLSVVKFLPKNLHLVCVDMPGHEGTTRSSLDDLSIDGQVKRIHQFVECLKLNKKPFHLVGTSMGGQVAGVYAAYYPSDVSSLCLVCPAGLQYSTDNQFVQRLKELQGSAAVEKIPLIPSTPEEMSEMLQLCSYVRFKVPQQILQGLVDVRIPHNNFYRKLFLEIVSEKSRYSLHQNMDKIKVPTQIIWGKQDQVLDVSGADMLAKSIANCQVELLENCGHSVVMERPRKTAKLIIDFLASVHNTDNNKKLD
Method in brief: (§3)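 Homogenates (40 µg) from HEK293 stably expressing hABHD6 or hABHD12 pre-incubated with compound 30 min at 37 °C in […], 0.1% BSA, pH 7.6; then 10 μM 2-OG for 5 min at 37 °C. Aqueous phase tritium counted after CHCl3:MeOH stop; no-enzyme blanks and non-transfected HEK293 hydrolysis subtracted. Controls WWL70 10 μM, THL 20 μM.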

[7] = target: T4, Lysophosphatidylserine lipase ABHD12 (Homo sapiens, UniProt Q8N2K0); assay: Inhibition of human ABHD12 expressed in HEK293 cells using 2-OG as substrate preincubated for 30 mins followed by substrate addition and measured after 5 mins by liquid scintillation spectroscopy; format: cell-based; method in brief: as §3
T4 sequence (Q8N2K0 whole entry): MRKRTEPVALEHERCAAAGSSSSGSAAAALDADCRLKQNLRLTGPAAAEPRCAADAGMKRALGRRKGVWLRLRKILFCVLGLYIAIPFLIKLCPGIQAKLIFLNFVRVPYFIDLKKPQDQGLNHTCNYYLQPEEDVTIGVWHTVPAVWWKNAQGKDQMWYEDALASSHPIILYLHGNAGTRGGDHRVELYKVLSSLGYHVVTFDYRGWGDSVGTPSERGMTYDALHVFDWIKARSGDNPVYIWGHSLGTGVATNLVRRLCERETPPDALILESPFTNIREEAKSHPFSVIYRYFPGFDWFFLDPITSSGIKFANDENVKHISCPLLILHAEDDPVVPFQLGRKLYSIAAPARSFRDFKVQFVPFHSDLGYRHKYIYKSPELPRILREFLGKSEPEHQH

[8] = test system: Mus musculus; assay: In vivo agonist activity at CB1R in BALB/c mouse assessed as reduction in spontaneous locomotion at 5 mg/kg, ip measured after 1 hr by rotarod test; format: functional, organism-based; method in brief: as §1
[9] = test system: Mus musculus; assay: In vivo agonist activity at CB1R in BALB/c mouse assessed as catalpesy-like behaviour by measuring increase in immobility time at 5 mg/kg, ip measured after 1 hr by bar test; format: functional, organism-based; method in brief: as §1
[10] = test system: Mus musculus; assay: In vivo agonist activity at CB1R in BALB/c mouse assessed as induction of analgesia at 5 mg/kg, ip measured after 1 hr by hotplate test; format: functional, organism-based; method in brief: as §1

Row | Structure (SMILES) | Activity [1] | Ki [2] | Ki [3] | IC50 [4] | IC50 [5] | IC50 [6] | IC50 [7] | Activity [8] | Activity [9] | Activity [10]
1 | Cc1c(Br)cc(C(=O)NC2CCCCCC2)c(=O)n1Cc1ccc(F)cc1 | Active | 2.9 nM | 1.5 nM | 5900 nM | > 10000 nM | > 10000 nM | > 10000 nM | Active | Active | Active
2 | COc1ccc(-c2cc(C(=O)NC3CCCCCC3)c(=O)n(Cc3ccc(F)cc3)c2C)cc1 | inactive | 9.8 nM | 26.2 nM | 2000 nM | > 10000 nM | 530 nM | > 10000 nM | inactive | inactive | inactive
